Reference: ChEMBL document CHEMBL1129988, “4-substituted cubylcarbinylamines: a new class of mechanism-based monoamine oxidase B inactivators” (J Med Chem, 1997)

Columns and labels:
[1] = substrate: NCC12C3C4C1C1C2C3C41c1ccccc1; assay: (§1) Michaelis-Menten constant was determined against mitochondrial Monoamine oxidase B
Summary of the method: (§2)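 K_m and k_cat against MAO B were obtained by measuring hydrogen peroxide formed over time with the amine as substrate.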

[2] = substrate: NCC12C3C4C5C3C1C5C42; assay: as §1; summary of the method: as §2
[3] = substrate: NCC12C3C4C1C1C2C3C41C1CC1; assay: as §1; summary of the method: as §2

B1: Amine oxidase [flavin-containing] B (Bos taurus) (protein)
chain: MSSKCDVVVVGGGISGMAAAKLLHDSGLNVIVLEARDRVGGRTYTLRNQKVKYVDLGGSYVGPTQNHILRLSKELGLETYKVNEVERLIHHTKGKSYPFRGSFPSVWNPITYLDHNNLWRTMDDMGREIPSDAPWKAPLAEQWDLMTMKELLDKICWTESSKQLAILFVNLCVTAEIHEVSALWFLWYVKQCGGTTRIFSTSNGGQERKFVGGSGQVSERIMDLLGDRVKLERPVIHIDQTGENVLVETLNHELYEAKYVISAVPPVLGMKIHFNPPLPMMRNQLITRVPLGSVIKSIVYYKEPFWRNMDYCGSMIIEGEEAPVAYALDDTKPDGSYPAIIGFILAHKARKLARLTKEERLKKLCDLYAKVLGSQEALHPVHYEEKNWCEEQYSGGCYTSYFPPGIMTQYGRVLRQPVGRIYFAGTETATHWSGYMEGAVEAGERAAREILHAMGKIPEDEIWLPEPESVDVPAKPITTTFLQRHLPSVPGLLKLIGLTTIFSATALGFLAHKRGLLVRI
Km [1]: 1010 µM | kcat [1]: 3.47 s⁻¹ | kcat/Km [1]: 3500 M⁻¹ s⁻¹ | Km [2]: 140 µM | kcat [2]: 0.0833 s⁻¹ | kcat/Km [2]: 600 M⁻¹ s⁻¹ | Km [3]: 1540 µM | kcat [3]: 2.5 s⁻¹ | kcat/Km [3]: 1670 M⁻¹ s⁻¹
